Measured values from ChEMBL document CHEMBL1687778, “Genetic determinants involved in the susceptibility of Pseudomonas aeruginosa to beta-lactam antibiotics” (2010).
Values after ≈ are worked out from the molar mass of the structure shown.

What was measured:
Type in all cases: functional
Pseudomonas aeruginosa [1] = test: Antimicrobial activity against Pseudomonas aeruginosa PA14 PA3520 harboring mutation in putative periplasmic metal-binding protein by Etest method
Outline: (§1)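 Etest MIC. Overnight LB cultures at 37°C were diluted in sterile 0.85% NaCl to about 1 × 10^7 CFU/ml. 100 µl was spread on Mueller-Hinton agar, one strip was placed per plate, and plates were incubated at 37°C for 18 h. Equal cell numbers were seeded per plate, and results were verified in triplicate. PA14 wild type was included in each set as a susceptibility control.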

Pseudomonas aeruginosa [2] = test: Antimicrobial activity against Pseudomonas aeruginosa PA14 PA0770 harboring rnc mutant gene by Etest method
Outline: (§2)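 Overnight LB cultures (37°C) diluted in sterile 0.85% NaCl to about 1 × 10^7 CFU/ml. 100 µl spread on Mueller-Hinton agar, one Etest strip per plate, 18 h at 37°C. Ceftazidime, imipenem and meropenem tested. Wild-type PA14 plate included in each set. Each mutant verified in triplicate.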

Pseudomonas aeruginosa [3] = test: Antimicrobial activity against Pseudomonas aeruginosa PA14 PA3667 harboring mutation in putative cysteine sulfinate desulfinase by Etest method; outline: as §1
Pseudomonas aeruginosa [4] = test: Antimicrobial activity against Pseudomonas aeruginosa PA14 PA14_07490/07510 harboring mutation in intergenic region by Etest method; outline: as §2
Pseudomonas aeruginosa [5] = test: Antimicrobial activity against Pseudomonas aeruginosa PA14 PA2963 harboring mutation in putative aminodeoxychorismate lyase by Etest method; outline: as §2
Pseudomonas aeruginosa [6] = test: Antimicrobial activity against Pseudomonas aeruginosa PA14 PA1011 harboring mutation in putative lipoprotein by Etest method; outline: as §2
Pseudomonas aeruginosa [7] = test: Antimicrobial activity against Pseudomonas aeruginosa PA14 PA3721 harboring nalC mutant gene by Etest method; outline: as §1
Pseudomonas aeruginosa [8] = test: Antimicrobial activity against Pseudomonas aeruginosa PA14 PA1483 harboring cycH mutant gene by Etest method; outline: as §2
Pseudomonas aeruginosa [9] = test: Antimicrobial activity against Pseudomonas aeruginosa PA14 PA1195 harboring mutation in putative dimethylarginine dimethylaminohydrolase by Etest method; outline: as §2
Pseudomonas aeruginosa [10] = test: Antimicrobial activity against Pseudomonas aeruginosa PA14 PA1553 harboring mutation in putative cytochrome c oxidase, cbb3 type, subunit II by Etest method; outline: as §2
Pseudomonas aeruginosa [11] = test: Antimicrobial activity against Pseudomonas aeruginosa PA14 PA5003 harboring mutation in conserved hypothetical protein by Etest method; outline: as §1
Pseudomonas aeruginosa [12] = test: Antimicrobial activity against Pseudomonas aeruginosa PA14 PA1348 harboring mutation in conserved hypothetical protein by Etest method; outline: as §2
Pseudomonas aeruginosa [13] = test: Antimicrobial activity against Pseudomonas aeruginosa PA14 PA0401 harboring mutation in Noncatalytic dihydroorotase-like protein by Etest method; outline: as §2
Pseudomonas aeruginosa [14] = test: Antimicrobial activity against Pseudomonas aeruginosa PA14 PA2128 harboring cupA1 mutant gene by Etest method; outline: as §2
Pseudomonas aeruginosa [15] = test: Antimicrobial activity against Pseudomonas aeruginosa PA14 PA5366 harboring pstB mutant gene by Etest method; outline: as §1
Pseudomonas aeruginosa [16] = test: Antimicrobial activity against wild type Pseudomonas aeruginosa PA14 by Etest method; outline: as §1
Pseudomonas aeruginosa [17] = test: Antimicrobial activity against Pseudomonas aeruginosa PA14 PA5001 harboring mutation in conserved hypothetical protein by Etest method; outline: as §1
Pseudomonas aeruginosa [18] = test: Antimicrobial activity against Pseudomonas aeruginosa PA14 PA4748 harboring tpiA mutant gene by Etest method; outline: as §1
Pseudomonas aeruginosa [19] = test: Antimicrobial activity against Pseudomonas aeruginosa PA14 PA4946 harboring mutL mutant gene by Etest method; outline: as §1
Pseudomonas aeruginosa [20] = test: Antimicrobial activity against Pseudomonas aeruginosa PA14 PA5002 harboring mutation in hypothetical protein by Etest method; outline: as §1
Pseudomonas aeruginosa [21] = test: Antimicrobial activity against Pseudomonas aeruginosa PA14 PA5038 harboring aroB mutant gene by Etest method; outline: as §1
Pseudomonas aeruginosa [22] = test: Antimicrobial activity against Pseudomonas aeruginosa PA14 PA5443 harboring uvrD mutant gene by Etest method; outline: as §1
Pseudomonas aeruginosa [23] = test: Antimicrobial activity against Pseudomonas aeruginosa PA14 PA4550 harboring fimU mutant gene by Etest method; outline: as §1
Pseudomonas aeruginosa [24] = test: Antimicrobial activity against Pseudomonas aeruginosa PA14 PA4269 harboring rpoC mutant gene by Etest method; outline: as §1
Pseudomonas aeruginosa [25] = test: Antimicrobial activity against Pseudomonas aeruginosa PA14 PA2621 harboring clpS mutant gene by Etest method; outline: as §2
Pseudomonas aeruginosa [26] = test: Antimicrobial activity against Pseudomonas aeruginosa PA14 PA14_23430 harboring mutation in putative heparinase by Etest method; outline: as §2
Pseudomonas aeruginosa [27] = test: Antimicrobial activity against Pseudomonas aeruginosa PA14 PA3050 harboring pyrD mutant gene by Etest method; outline: as §2
Pseudomonas aeruginosa [28] = test: Antimicrobial activity against Pseudomonas aeruginosa PA14 PA3978 harboring mutation in hypothetical protein by Etest method; outline: as §1
Pseudomonas aeruginosa [29] = test: Antimicrobial activity against Pseudomonas aeruginosa PA14 PA3259 harboring mutation in conserved hypothetical protein by Etest method; outline: as §1
Pseudomonas aeruginosa [30] = test: Antimicrobial activity against Pseudomonas aeruginosa PA14 PA0479 harboring mutation in putative transcriptional regulator, LysR family by Etest method; outline: as §2
Pseudomonas aeruginosa [31] = test: Antimicrobial activity against Pseudomonas aeruginosa PA14 PA5288 harboring glnK mutant gene by Etest method; outline: as §1
Pseudomonas aeruginosa [32] = test: Antimicrobial activity against Pseudomonas aeruginosa PA14 PA4005 harboring mutation in conserved hypothetical protein by Etest method; outline: as §1
Pseudomonas aeruginosa [33] = test: Antimicrobial activity against Pseudomonas aeruginosa PA14 PA3620 harboring mutS mutant gene by Etest method; outline: as §1
Pseudomonas aeruginosa [34] = test: Antimicrobial activity against Pseudomonas aeruginosa PA14 PA0420 harboring bioA mutant gene by Etest method; outline: as §2
Pseudomonas aeruginosa [35] = test: Antimicrobial activity against Pseudomonas aeruginosa PA14 PA0766 harboring mucD mutant gene by Etest method; outline: as §2
Pseudomonas aeruginosa [36] = test: Antimicrobial activity against Pseudomonas aeruginosa PA14 PA4459 harboring mutation in Conserved hypothetical protein by Etest method; outline: as §1
Pseudomonas aeruginosa [37] = test: Antimicrobial activity against Pseudomonas aeruginosa PA14 PA14_15600 harboring mutation in conserved hypothetical protein by Etest method; outline: as §2
Pseudomonas aeruginosa [38] = test: Antimicrobial activity against Pseudomonas aeruginosa PA14 PA2487 harboring mutation in hypothetical protein by Etest method; outline: as §2
Pseudomonas aeruginosa [39] = test: Antimicrobial activity against Pseudomonas aeruginosa PA14 PA0958 harboring oprD mutant gene by Etest method; outline: as §2
Pseudomonas aeruginosa [40] = test: Antimicrobial activity against Pseudomonas aeruginosa PA14 PA14_06490 harboring mutation in hypothetical protein by Etest method; outline: as §2
Pseudomonas aeruginosa [41] = test: Antimicrobial activity against Pseudomonas aeruginosa PA14 PA14_59780 harboring rcsC mutant gene by Etest method; outline: as §2
Pseudomonas aeruginosa [42] = test: Antimicrobial activity against Pseudomonas aeruginosa PA14 PA3433 harboring mutation in putative transcriptional regulator, LysR family by Etest method; outline: as §1
Pseudomonas aeruginosa [43] = test: Antimicrobial activity against Pseudomonas aeruginosa PA14 PA3141 harboring wbpM mutant gene by Etest method; outline: as §2
Pseudomonas aeruginosa [44] = test: Antimicrobial activity against Pseudomonas aeruginosa PA14 PA5192 harboring pckA mutant gene by Etest method; outline: as §1
Pseudomonas aeruginosa [45] = test: Antimicrobial activity against Pseudomonas aeruginosa PA14 PA14_43090 harboring mutation in hypothetical protein by Etest method; outline: as §2
Pseudomonas aeruginosa [46] = test: Antimicrobial activity against Pseudomonas aeruginosa PA14 PA4745 harboring nusA mutant gene by Etest method; outline: as §1
Pseudomonas aeruginosa [47] = test: Antimicrobial activity against Pseudomonas aeruginosa PA14 PA0667 harboring mutation in putative metallopeptidase by Etest method; outline: as §2
Pseudomonas aeruginosa [48] = test: Antimicrobial activity against Pseudomonas aeruginosa PA14 PA14_23420 harboring mutation in putative zinc-binding dehydrogenase by Etest method; outline: as §2

Compound `C[C@@H](O)[C@H]1C(=O)N2C(C(=O)O)=C(S[C@@H]3CN[C@H](C(=O)N(C)C)C3)[C@H](C)[C@H]12` [MEROPENEM] has an MIC (Pseudomonas aeruginosa [1]) of 0.38 mg/L (≈ 0.991 µM), an MIC (Pseudomonas aeruginosa [2]) of 0.047 mg/L (≈ 0.123 µM) and an MIC (Pseudomonas aeruginosa [3]) of 0.125 mg/L (≈ 0.326 µM). The MIC (Pseudomonas aeruginosa [4]) was 0.094 mg/L (≈ 0.245 µM), the MIC (Pseudomonas aeruginosa [5]) was 0.125 mg/L (≈ 0.326 µM) and the MIC (Pseudomonas aeruginosa [6]) was 0.19 mg/L (≈ 0.495 µM). It also gave an MIC (Pseudomonas aeruginosa [7]) of 0.38 mg/L (≈ 0.991 µM), an MIC (Pseudomonas aeruginosa [8]) of 0.125 mg/L (≈ 0.326 µM) and an MIC (Pseudomonas aeruginosa [9]) of 0.125 mg/L (≈ 0.326 µM). The MIC (Pseudomonas aeruginosa [10]) was 0.125 mg/L (≈ 0.326 µM), the MIC (Pseudomonas aeruginosa [11]) was 0.25 mg/L (≈ 0.652 µM) and the MIC (Pseudomonas aeruginosa [12]) was 0.5 mg/L (≈ 1.3 µM). The MIC (Pseudomonas aeruginosa [13]) was 0.064 mg/L (≈ 0.167 µM), the MIC (Pseudomonas aeruginosa [14]) was 0.125 mg/L (≈ 0.326 µM) and the MIC (Pseudomonas aeruginosa [15]) was 0.125 mg/L (≈ 0.326 µM). It also gave an MIC (Pseudomonas aeruginosa [16]) of 0.125 mg/L (≈ 0.326 µM), an MIC (Pseudomonas aeruginosa [17]) of 0.38 mg/L (≈ 0.991 µM) and an MIC (Pseudomonas aeruginosa [18]) of 0.25 mg/L (≈ 0.652 µM). For the same compound, the MIC (Pseudomonas aeruginosa [19]) was 0.094 mg/L (≈ 0.245 µM), the MIC (Pseudomonas aeruginosa [20]) was 0.094 mg/L (≈ 0.245 µM) and the MIC (Pseudomonas aeruginosa [21]) was 0.25 mg/L (≈ 0.652 µM). The MIC (Pseudomonas aeruginosa [22]) was 0.094 mg/L (≈ 0.245 µM), the MIC (Pseudomonas aeruginosa [23]) was 0.125 mg/L (≈ 0.326 µM) and the MIC (Pseudomonas aeruginosa [24]) was 0.094 mg/L (≈ 0.245 µM). For the same compound, the MIC (Pseudomonas aeruginosa [25]) was 0.19 mg/L (≈ 0.495 µM), the MIC (Pseudomonas aeruginosa [26]) was 0.125 mg/L (≈ 0.326 µM) and the MIC (Pseudomonas aeruginosa [27]) was 0.094 mg/L (≈ 0.245 µM). It also gave an MIC (Pseudomonas aeruginosa [28]) of 0.125 mg/L (≈ 0.326 µM), an MIC (Pseudomonas aeruginosa [29]) of 0.125 mg/L (≈ 0.326 µM) and an MIC (Pseudomonas aeruginosa [30]) of 0.047 mg/L (≈ 0.123 µM). The MIC (Pseudomonas aeruginosa [31]) was 0.047 mg/L (≈ 0.123 µM), the MIC (Pseudomonas aeruginosa [32]) was 0.094 mg/L (≈ 0.245 µM) and the MIC (Pseudomonas aeruginosa [33]) was 0.125 mg/L (≈ 0.326 µM). The MIC (Pseudomonas aeruginosa [34]) was 0.094 mg/L (≈ 0.245 µM), the MIC (Pseudomonas aeruginosa [35]) was 0.125 mg/L (≈ 0.326 µM) and the MIC (Pseudomonas aeruginosa [36]) was 0.125 mg/L (≈ 0.326 µM). It also gave an MIC (Pseudomonas aeruginosa [37]) of 0.125 mg/L (≈ 0.326 µM), an MIC (Pseudomonas aeruginosa [38]) of 0.125 mg/L (≈ 0.326 µM) and an MIC (Pseudomonas aeruginosa [39]) of 1 mg/L (≈ 2.61 µM). The MIC (Pseudomonas aeruginosa [40]) was 0.125 mg/L (≈ 0.326 µM), the MIC (Pseudomonas aeruginosa [41]) was 0.125 mg/L (≈ 0.326 µM) and the MIC (Pseudomonas aeruginosa [42]) was 0.125 mg/L (≈ 0.326 µM). For the same compound, the MIC (Pseudomonas aeruginosa [43]) was 0.125 mg/L (≈ 0.326 µM), the MIC (Pseudomonas aeruginosa [44]) was 0.25 mg/L (≈ 0.652 µM) and the MIC (Pseudomonas aeruginosa [45]) was 0.125 mg/L (≈ 0.326 µM). It also gave an MIC (Pseudomonas aeruginosa [46]) of 0.125 mg/L (≈ 0.326 µM), an MIC (Pseudomonas aeruginosa [47]) of 0.19 mg/L (≈ 0.495 µM) and an MIC (Pseudomonas aeruginosa [48]) of 0.125 mg/L (≈ 0.326 µM).
